Columns and labels:
[1] = Stability test in PBS, MCF7 cell lysates and rat plasma; assay type: in vitro ADME; settings: 5 μM, 37℃
Procedure, shortened: (§1)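 Test compound (5 μM) was incubated at 37℃ in PBS, rat plasma, or MCF7 lysate. Lysate was prepared by adding PMSF, sonicating 10 sec, and centrifuging at 4℃ and 13,200 rpm for 15 min. Samples taken over time up to 120 min were quenched in ice-cold acetonitrile and centrifuged. Supernatant was diluted in 10 mM K2HPO4 pH 7.4 and run on C18 HPLC (K2HPO4:acetonitrile 62:38, 1 ml/min) with fluorescence detection (ex 380/em 540 nm). Data are mean ± SD.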

[2] = tested on: CT26; experiment: MTT cytotoxicity test in CT26 cells; assay type: cell-based
Procedure, shortened: (§2)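 Cells were grown in DMEM with 10% FBS, 100 unit/ml penicillin and 0.1 mg/ml streptomycin at 37℃ and 5% CO2, and split near 80% confluency. They were seeded at 1×10^5 cells/well and cultured 24 h to ~80% confluency, then exposed to test compound for 72 h. MTT (0.5 mg/ml in serum-free medium) was added for 2 h, and absorbance was read at 540 nm. Data are mean ± SD.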

[3] = ref Kawato et al., 1991; cited from earlier work
[4] = sodium phosphate (pH 7), 120 min; ref Tallman et al., 2005; cited from earlier work
[5] = tested on: HT29; experiment: MTT cytotoxicity test in HT29 cells; assay type: cell-based; settings: Homo sapiens, HT-29, 72 h
Procedure, shortened: as §2

[6] = tested on: colon cancer-induced mice; experiment: In vivo survival test in colon cancer-induced mice; settings: intravenous, n=4
Procedure, shortened: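 Mice were anesthetized and the cecum exteriorized by laparotomy. CT26 cells (1×10^6 in 50 μl) were injected into the cecal wall, then the gut was returned and the incision closed (surgical orthotopic implantation). Test compounds were given intravenously, and survival was followed over the experimental period.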

[7] = tested on: MCF7 cells; experiment: MTT cytotoxicity test in MCF7 cells; assay type: cell-based; settings: Homo sapiens, MCF7, 72 h
Procedure, shortened: as §2

[8] = Proportion of total lactone form in PBS, MCF7 cell lysates and rat plasma; assay type: in vitro ADME; settings: 37℃
Procedure, shortened: as §1

SMILES: CCc1c2c(nc3ccc(O)cc13)-c1cc3c(c(=O)n1C2)COC(=O)[C@]3(O)CC [SN-38, 7-ethyl-10-hydroxy-camptothecin]
- stability in MCF7 lysates ([1]; MCF7 lysates, up to 120 min): rather unstable
- compound remaining after 120 min ([1]; PBS): ~80%
- compound remaining after 120 min ([1]; rat plasma): about 60%
- potency compared with irinotecan ([2]; MTT assay, CT26 and HT29 (Fig. 2)): much more potent than the parent compound irinotecan
- EC50 ([2]; Mus musculus, CT26, 72 h): 17.3 µM
- potency relative to irinotecan in terms of in vitro cytotoxicity [3]: 100 fold
- percentage of SN-38 lactone remaining [4]: around 40%
- EC50 [5]: 1.32 µM
- survived longer than the irinotecan-administered group [6]: at least 2 weeks
- EC50 [7]: 0.248 µM
- proportion of the lactone form at 120 min ([8]; MCF7 lysates): around 40%
- proportion of the lactone form at 120 min ([8]; PBS): around 40%
- proportion of the lactone form at 120 min ([8]; all 3 conditions (PBS, MCF7 lysates, plasma)): 30-40%
- initial proportion of the lactone form ([8]; early time points, all 3 conditions (PBS, MCF7 lysates, plasma), 5 μM): 80-90%
- proportion of the lactone form at 120 min ([8]; rat plasma): ~ 30%

SMILES: CCc1c2c(nc3ccc(OC(=O)N4CCC(N5CCCCC5)CC4)cc13)-c1cc3c(c(=O)n1C2)COC(=O)[C@]3(O)CC [irinotecan]
- survival time [6]: < 28 days
